These results are taken from ChEMBL document CHEMBL3611989, “Discovery and characterization of aryl isonitriles as a new class of compounds versus methicillin- and vancomycin-resistant Staphylococcus aureus” (Eur J Med Chem, 2015).

Converted amounts (≈) assume the structure as drawn. Where only a bound is given, the exact number is not on record here.

Data set [1] concerns Staphylococcus aureus. Put plainly: Antimicrobial activity against methicillin-sensitive Staphylococcus aureus NRS72 assessed as reduction in bacterial growth incubated for 18 to 20 hrs at 37 degC by broth microdilution method. The class given is functional. Put shortly:
(§1)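 Modified CLSI broth microdilution. Bacterial suspension of about 1 × 10^5 CFU/mL in tryptic soy broth. Each agent was added in triplicate to the first row and serially diluted down the plate. Plates were incubated at 37 °C for 18-20 h. MIC was read as the lowest concentration with no visible growth.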
For orientation: Broth dilution looks for growth in wells or tubes with falling amounts of substance.

In data set [2] the test system is Staphylococcus aureus. Description: Antimicrobial activity against methicillin-resistant Staphylococcus aureus USA100 assessed as reduction in bacterial growth incubated for 18 to 20 hrs at 37 degC by broth microdilution method. The class given is functional. Put shortly:
as §1

The test system of data set [3] is Staphylococcus aureus. Put plainly: Antimicrobial activity against methicillin-resistant Staphylococcus aureus USA200 assessed as reduction in bacterial growth incubated for 18 to 20 hrs at 37 degC by broth microdilution method. The class given is functional. Put shortly:
as §1

Data set [4] has as its system Staphylococcus aureus. Put plainly: Antimicrobial activity against methicillin-resistant Staphylococcus aureus USA300 assessed as reduction in bacterial growth incubated for 18 to 20 hrs at 37 degC by broth microdilution method. The class given is functional. Put shortly:
as §1

Data set [5] relates to Staphylococcus aureus. Description: Antimicrobial activity against methicillin-resistant Staphylococcus aureus USA500 assessed as reduction in bacterial growth incubated for 18 to 20 hrs at 37 degC by broth microdilution method. The class given is functional. An outline of the steps:
as §1

The test system of data set [6] is Staphylococcus aureus. Put plainly: Antimicrobial activity against methicillin-resistant Staphylococcus aureus USA700 assessed as reduction in bacterial growth incubated for 18 to 20 hrs at 37 degC by broth microdilution method. The class given is functional. An outline of the steps: as §1
Data set [7] has as its system Staphylococcus aureus. Description: Antimicrobial activity against methicillin-resistant Staphylococcus aureus NRS119 assessed as reduction in bacterial growth incubated for 18 to 20 hrs at 37 degC by broth microdilution method. The data set is classed as functional. An outline of the steps: as §1
The subject of data set [8] is Staphylococcus aureus. Description: Antimicrobial activity against vancomycin-intermediate-resistant Staphylococcus aureus NRS1 assessed as reduction in bacterial growth incubated for 18 to 20 hrs at 37 degC by broth microdilution method. The class given is functional. Put shortly:
as §1

The test system of data set [9] is Staphylococcus aureus. Put plainly: Antimicrobial activity against vancomycin-resistant Staphylococcus aureus VRS2 assessed as reduction in bacterial growth incubated for 18 to 20 hrs at 37 degC by broth microdilution method. The data set is classed as functional. An outline of the steps:
as §1

Data set [10] deals with J774. Put plainly: Cytotoxicity against mouse J774 cells assessed as reduction in cell viability at 32 uM incubated for 2 hrs by MTS assay. The class given is cell-based. The settings on record: j774, 2 h. Put shortly:
(§2)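 Murine J774 macrophages grown in DMEM with 10% FBS at 37 °C, 5% CO2. Compounds were tested in triplicate at 16, 32, 64 and 128 μM for 2 h, with DMSO-matched vehicle controls. MTS reagent was then added and absorbance read at OD490. Viability is given as percent of DMSO-treated cells (mean of triplicate ± standard deviation), compared by paired t-test (P < 0.05).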
(In general: Formazan colour is commonly taken as a measure of viable cells.)

Data set [11] relates to J774. Description: Cytotoxicity against mouse J774 cells assessed as reduction in cell viability at 64 uM incubated for 2 hrs by MTS assay. The class given is cell-based. The settings on record: j774, 2 h. Put shortly:
as §2

In data set [12] the test system is J774. The data set is classed as cell-based. The settings on record: mouse, j774, 2 h, 128 µM.
Data set [13] relates to J774. Put plainly: Cytotoxicity against mouse J774 cells assessed as reduction in cell viability up to 64 uM incubated for 2 hrs by MTS assay. The settings on record: j774, 2 h. The data set is classed as cell-based. An outline of the steps:
as §2

Data set [14] is described as follows: Metabolic stability in human liver microsomes assessed as compound remaining incubated for 60 mins in presence of NADPH. The data set is classed as ADME. The settings on record: read-out: Stability.
Data set [15] is described as follows: Metabolic stability in human liver microsomes assessed as compound remaining incubated for 60 mins in absence of NADPH. The data set is classed as ADME. As to conditions: read-out: Stability.

As to `[C-]#[N+]c1ccccc1/C=C/c1ccc(C)cc1`, the MIC was 16 µM (≈ 3.51 µg/mL) in data set [1]; 4 µM (≈ 0.877 µg/mL) in data set [2]; 4 µM (≈ 0.877 µg/mL) in [3]; 16 µM (≈ 3.51 µg/mL) in [4]; 32 µM (≈ 7.02 µg/mL) in data set [5]; 8 µM (≈ 1.75 µg/mL) in [6]. The MIC in [7] was 64 µM (≈ 14 µg/mL); in data set [8] it was 4 µM (≈ 0.877 µg/mL); in data set [9], 32 µM (≈ 7.02 µg/mL). For the same compound, the Activity entry is recorded as “Non-toxic” in [10], “Non-toxic” in data set [11] and “Toxic” in data set [12].
For `[C-]#[N+]c1ccccc1/C=C/c1ccccn1`, the MIC stood at 64 µM (≈ 13.2 µg/mL) in [1]; 64 µM (≈ 13.2 µg/mL) in data set [2]; 64 µM (≈ 13.2 µg/mL) in [3]; 16 µM (≈ 3.3 µg/mL) in data set [4]; 64 µM (≈ 13.2 µg/mL) in [5]; 32 µM (≈ 6.6 µg/mL) in [6]. Also, the MIC is 128 µM (≈ 26.4 µg/mL) in [7], 64 µM (≈ 13.2 µg/mL) in data set [8] and 32 µM (≈ 6.6 µg/mL) in [9]. Also, the Activity entry was “Non-toxic” in [10], “Non-toxic” in data set [11] and “Toxic” in [12].
Consider `[C-]#[N+]c1ccccc1/C=C/c1cccnc1`, for which the MIC in data set [1] came out at 64 µM (≈ 13.2 µg/mL); in data set [2], 32 µM (≈ 6.6 µg/mL); in [3], 32 µM (≈ 6.6 µg/mL); in data set [4], 16 µM (≈ 3.3 µg/mL); in data set [5] it was 32 µM (≈ 6.6 µg/mL); in [6], 32 µM (≈ 6.6 µg/mL). Further, the MIC in [7] is 64 µM (≈ 13.2 µg/mL); in [8], 64 µM (≈ 13.2 µg/mL); in data set [9], 32 µM (≈ 6.6 µg/mL). Further, the Activity entry in data set [10], in data set [11] and in [12] was “Non-toxic” each time.
For the compound `[C-]#[N+]c1cccc(/C=C/c2ccccc2)c1`, the MIC in data set [1] is 16 µM (≈ 3.28 µg/mL); in [2], 32 µM (≈ 6.57 µg/mL); in data set [3] it was 32 µM (≈ 6.57 µg/mL); in data set [4], 16 µM (≈ 3.28 µg/mL); in data set [5] it was above 128 µM; in data set [6] it was 16 µM (≈ 3.28 µg/mL). Also, the MIC stood at 64 µM (≈ 13.1 µg/mL) in data set [7], 32 µM (≈ 6.57 µg/mL) in [8] and 32 µM (≈ 6.57 µg/mL) in data set [9]. Also, the Activity entry in data set [10] is listed as “Non-toxic”; in data set [11] it was “Non-toxic”; in data set [12], “Toxic”.
Take `[C-]#[N+]c1ccc(/C=C/c2ccccc2)cc1`: the MIC was 4 µM (≈ 0.821 µg/mL) in data set [1]; 4 µM (≈ 0.821 µg/mL) in data set [2]; 32 µM (≈ 6.57 µg/mL) in data set [3]; 4 µM (≈ 0.821 µg/mL) in data set [4]; 16 µM (≈ 3.28 µg/mL) in data set [5]; 64 µM (≈ 13.1 µg/mL) in data set [6]. The MIC in [7], in data set [8] and in data set [9] was above 128 µM each time. Moreover, the Activity entry in data set [10], in data set [11] and in data set [12] was “Non-toxic” in each case.
As for `CC/C(=C\c1ccccc1)c1ccccc1`, the MIC in data set [1], in data set [2], in [3], in data set [4], in [5] and in data set [6] was above 128 µM in each case. Besides, the MIC in data set [7], in [8] and in data set [9] was above 128 µM throughout. The Activity entry in data set [13] is listed as “Non-toxic”; in [10], “Non-toxic”; in [11], “Non-toxic”; in data set [12] it was “Toxic”.
For the compound `[C-]#[N+]c1ccccc1-c1ccc2ccccc2c1`, the MIC is 16 µM (≈ 3.67 µg/mL) in data set [1]; 16 µM (≈ 3.67 µg/mL) in [2]; 64 µM (≈ 14.7 µg/mL) in data set [3]; 64 µM (≈ 14.7 µg/mL) in data set [4]; 32 µM (≈ 7.34 µg/mL) in [5]; 16 µM (≈ 3.67 µg/mL) in data set [6]. For the same compound, the figures for the MIC in data set [7], in [8] and in data set [9] were 32 µM (≈ 7.34 µg/mL), 4 µM (≈ 0.917 µg/mL) and 64 µM (≈ 14.7 µg/mL), respectively. Also, the values for the Activity entry in data set [10], in data set [11] and in data set [12] were “Non-toxic”, “Non-toxic” and “Toxic”, respectively.
With `CC(=O)CC(c1ccccc1)c1c(O)c2ccccc2oc1=O` (configuration not stated) [WARFARIN], the remaining at 1 h in data set [14] came out at 93%; in [15], 94%.

The term MIC denotes the smallest concentration in the dilution series that meets the test's criterion for growth inhibition.
